# What was measured:
# Bacteroides fragilis = experiment: Antimicrobial activity against Bacteroides fragilis under anaerobic conditions after 44 hrs by CLSI-M11-47 protocol based agar dilution method; type: functional
# In short: (§1)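 Reference agar dilution per CLSI M11-A7 with plates made on test day. Clinical isolates were stored at −70°C in 20% skim milk, subcultured twice, and 48-h cell paste was suspended in brucella broth to 0.5 McFarland. About 10^5 CFU/spot was applied with a Steers replicator. Plates were incubated 44 h at 37°C anaerobically. MIC was the lowest concentration giving complete inhibition or marked growth reduction versus the drug-free control.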
# Bacteroides caccae = experiment: Antimicrobial activity against Bacteroides caccae under anaerobic conditions after 44 hrs by CLSI-M11-47 protocol based agar dilution method; type: functional; in short: as §1
# [1] = test system: Parabacteroides distasonis; experiment: Antimicrobial activity against Bacteroides distasonis under anaerobic conditions after 44 hrs by CLSI-M11-47 protocol based agar dilution method; type: functional; in short: as §1
# Bacteroides uniformis = experiment: Antimicrobial activity against Bacteroides uniformis under anaerobic conditions after 44 hrs by CLSI-M11-47 protocol based agar dilution method; type: functional; in short: as §1
# Fusobacterium mortiferum = experiment: Antimicrobial activity against Fusobacterium mortiferum under anaerobic conditions after 44 hrs by CLSI-M11-47 protocol based agar dilution method; type: functional; in short: as §1
# Fusobacterium varium = experiment: Antimicrobial activity against Fusobacterium varium under anaerobic conditions after 44 hrs by CLSI-M11-47 protocol based agar dilution method; type: functional
# In short: (§2)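 Clinical isolates were stored at −70°C in 20% skim milk and identified phenotypically or by partial 16S rRNA sequencing. Each strain was subcultured twice from frozen stock. Cell paste from 48-h cultures was suspended in brucella broth to a 0.5 McFarland standard. About 10^5 CFU per spot were applied by Steers replicator to agar dilution plates prepared on the day of testing. Plates were incubated 44 h at 37°C in an anaerobic chamber. MIC was taken as the lowest concentration giving complete inhibition or marked reduction of growth versus the drug-free control.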
# Veillonella = experiment: Antimicrobial activity against Veillonella spp. under anaerobic conditions after 44 hrs by CLSI-M11-47 protocol based agar dilution method; type: functional; in short: as §2
# Anaerococcus prevotii = experiment: Antimicrobial activity against Anaerococcus prevotii under anaerobic conditions after 44 hrs by CLSI-M11-47 protocol based agar dilution method; type: functional; in short: as §1
# Parvimonas micra = experiment: Antimicrobial activity against Parvimonas micra under anaerobic conditions after 44 hrs by CLSI-M11-47 protocol based agar dilution method; type: functional; in short: as §2
# [2] = test system: Peptostreptococcus anaerobius; experiment: Antimicrobial activity against Peptostreptococcus anaerobius under anaerobic conditions after 44 hrs by CLSI-M11-47 protocol based agar dilution method; type: functional; in short: as §2
# [3] = test system: Peptostreptococcus stomatis; experiment: Antimicrobial activity against Peptostreptococcus stomatis under anaerobic conditions after 44 hrs by CLSI-M11-47 protocol based agar dilution method; type: functional; in short: as §2
# [4] = test system: Anaerococcus lactolyticus; experiment: Antimicrobial activity against Anaerococcus lactolyticus under anaerobic conditions after 44 hrs by CLSI-M11-47 protocol based agar dilution method; type: functional; in short: as §1
# Anaerococcus murdochii = experiment: Antimicrobial activity against Anaerococcus murdochii under anaerobic conditions after 44 hrs by CLSI-M11-47 protocol based agar dilution method; type: functional; in short: as §1
# Anaerococcus octavius = experiment: Antimicrobial activity against Anaerococcus octavius under anaerobic conditions after 44 hrs by CLSI-M11-47 protocol based agar dilution method; type: functional; in short: as §1
# Anaerococcus = experiment: Antimicrobial activity against Anaerococcus sp. under anaerobic conditions after 44 hrs by CLSI-M11-47 protocol based agar dilution method; type: functional; in short: as §1
# Gemella morbillorum = experiment: Antimicrobial activity against Gemella morbillorum under anaerobic conditions after 44 hrs by CLSI-M11-47 protocol based agar dilution method; type: functional; in short: as §2
# Peptoniphilus lacrimalis = experiment: Antimicrobial activity against Peptoniphilus lacrimalis under anaerobic conditions after 44 hrs by CLSI-M11-47 protocol based agar dilution method; type: functional; in short: as §2
# Actinomyces israelii = experiment: Antimicrobial activity against Actinomyces israelii under anaerobic conditions after 44 hrs by CLSI-M11-47 protocol based agar dilution method; type: functional; in short: as §1
# Schaalia meyeri = experiment: Antimicrobial activity against Actinomyces meyeri under anaerobic conditions after 44 hrs by CLSI-M11-47 protocol based agar dilution method; type: functional; in short: as §1
# [5] = test system: Actinomyces neuii subsp. anitratus; experiment: Antimicrobial activity against Actinomyces neuii subsp. anitratus under anaerobic conditions after 44 hrs by CLSI-M11-47 protocol based agar dilution method; type: functional, Winkia neuii subsp. anitrata; settings: Winkia neuii; in short: as §1
# Propionibacterium avidum = experiment: Antimicrobial activity against Propionibacterium avidum under anaerobic conditions after 44 hrs by CLSI-M11-47 protocol based agar dilution method; type: functional; settings: Cutibacterium avidum; in short: as §2
# Eggerthella lenta = experiment: Antimicrobial activity against Eggerthella lenta under anaerobic conditions after 44 hrs by CLSI-M11-47 protocol based agar dilution method; type: functional; in short: as §1
# Eubacterium saburreum = experiment: Antimicrobial activity against Eubacterium saburreum under anaerobic conditions after 44 hrs by CLSI-M11-47 protocol based agar dilution method; type: functional; settings: Lachnoanaerobaculum saburreum; in short: as §1
# Mogibacterium timidum = experiment: Antimicrobial activity against Mogibacterium timidum under anaerobic conditions after 44 hrs by CLSI-M11-47 protocol based agar dilution method; type: functional; in short: as §2
# Lacticaseibacillus casei = experiment: Antimicrobial activity against Lactobacillus casei under anaerobic conditions after 44 hrs by CLSI-M11-47 protocol based agar dilution method; type: functional; in short: as §2
# Clostridium bolteae = experiment: Antimicrobial activity against Clostridium bolteae under anaerobic conditions after 44 hrs by CLSI-M11-47 protocol based agar dilution method; type: functional; settings: Enterocloster bolteae; in short: as §1
# [6] = test system: Paraclostridium bifermentans; experiment: Antimicrobial activity against Clostridium bifermentans under anaerobic conditions after 44 hrs by CLSI-M11-47 protocol based agar dilution method; type: functional; in short: as §1
# Clostridium butyricum = experiment: Antimicrobial activity against Clostridium butyricum under anaerobic conditions after 44 hrs by CLSI-M11-47 protocol based agar dilution method; type: functional
# [7] = test system: Clostridium celerecrescens; experiment: Antimicrobial activity against Clostridium celerecrescens under anaerobic conditions after 44 hrs by CLSI-M11-47 protocol based agar dilution method; type: functional; settings: Lacrimispora celerecrescens; in short: as §1
# Clostridium hylemonae = experiment: Antimicrobial activity against Clostridium hylemonae under anaerobic conditions after 44 hrs by CLSI-M11-47 protocol based agar dilution method; type: functional; in short: as §1
# Clostridium subterminale = experiment: Antimicrobial activity against Clostridium subterminale under anaerobic conditions after 44 hrs by CLSI-M11-47 protocol based agar dilution method; type: functional; in short: as §1
# Clostridium symbiosum = experiment: Antimicrobial activity against Clostridium symbiosum under anaerobic conditions after 44 hrs by CLSI-M11-47 protocol based agar dilution method; type: functional; in short: as §1
smiles,measurement,setting,value
CCO/N=C(\C(=O)N[C@@H]1C(=O)N2C(C(=O)[O-])=C(Sc3nc(-c4cc[n+](C)cc4)cs3)CS[C@H]12)c1nsc(NP(=O)(O)O)n1 [CEFTAROLINE FOSAMIL],MIC50,Bacteroides fragilis,16 µg/mL
same,MIC90,Bacteroides fragilis,64 µg/mL
same,MIC50,Bacteroides caccae,64 µg/mL
same,MIC90,Bacteroides caccae,> 64 µg/mL
same,MIC50,[1],64 µg/mL
same,MIC90,[1],> 64 µg/mL
same,MIC50,Bacteroides uniformis,64 µg/mL
same,MIC90,Bacteroides uniformis,> 64 µg/mL
same,MIC50,Fusobacterium mortiferum,8 µg/mL
same,MIC90,Fusobacterium mortiferum,32 µg/mL
same,MIC50,Fusobacterium varium,0.25 µg/mL
same,MIC90,Fusobacterium varium,0.5 µg/mL
same,MIC50,Veillonella,0.125 µg/mL
same,MIC90,Veillonella,0.5 µg/mL
same,MIC50,Anaerococcus prevotii,0.03 µg/mL
same,MIC90,Anaerococcus prevotii,0.125 µg/mL
same,MIC50,Parvimonas micra,0.06 µg/mL
same,MIC90,Parvimonas micra,0.25 µg/mL
same,MIC50,[2],0.5 µg/mL
same,MIC90,[2],4 µg/mL
same,MIC50,[3],0.5 µg/mL
same,MIC90,[3],4 µg/mL
same,MIC50,[4],0.06 µg/mL
same,MIC90,[4],1 µg/mL
same,MIC50,Anaerococcus murdochii,0.06 µg/mL
same,MIC90,Anaerococcus murdochii,1 µg/mL
same,MIC50,Anaerococcus octavius,0.06 µg/mL
same,MIC90,Anaerococcus octavius,1 µg/mL
same,MIC50,Anaerococcus,0.06 µg/mL
same,MIC90,Anaerococcus,1 µg/mL
same,MIC50,Gemella morbillorum,0.06 µg/mL
same,MIC90,Gemella morbillorum,1 µg/mL
same,MIC50,Peptoniphilus lacrimalis,0.06 µg/mL
same,MIC90,Peptoniphilus lacrimalis,1 µg/mL
same,MIC50,Actinomyces israelii,0.015 µg/mL
same,MIC90,Actinomyces israelii,0.25 µg/mL
same,MIC50,Schaalia meyeri,0.015 µg/mL
same,MIC90,Schaalia meyeri,0.25 µg/mL
same,MIC50,[5],0.015 µg/mL
same,MIC90,[5],0.25 µg/mL
same,MIC50,Propionibacterium avidum,0.25 µg/mL
same,MIC90,Propionibacterium avidum,0.25 µg/mL
same,MIC50,Eggerthella lenta,8 µg/mL
same,MIC90,Eggerthella lenta,16 µg/mL
same,MIC50,Eubacterium saburreum,0.125 µg/mL
same,MIC90,Eubacterium saburreum,0.25 µg/mL
same,MIC50,Mogibacterium timidum,0.125 µg/mL
same,MIC90,Mogibacterium timidum,0.25 µg/mL
same,MIC50,Lacticaseibacillus casei,0.5 µg/mL
same,MIC90,Lacticaseibacillus casei,1 µg/mL
same,MIC50,Clostridium bolteae,1 µg/mL
same,MIC90,Clostridium bolteae,2 µg/mL
same,MIC50,[6],0.5 µg/mL
same,MIC90,[6],16 µg/mL
same,MIC50,Clostridium butyricum,0.5 µg/mL
same,MIC90,Clostridium butyricum,16 µg/mL
same,MIC50,[7],0.5 µg/mL
same,MIC90,[7],16 µg/mL
same,MIC50,Clostridium hylemonae,0.5 µg/mL
same,MIC90,Clostridium hylemonae,16 µg/mL
same,MIC50,Clostridium subterminale,0.5 µg/mL
same,MIC90,Clostridium subterminale,16 µg/mL
same,MIC50,Clostridium symbiosum,0.5 µg/mL
same,MIC90,Clostridium symbiosum,16 µg/mL

# From ChEMBL document CHEMBL1255409, “In vitro activity of ceftaroline against 623 diverse strains of anaerobic bacteria” (2010)
